Values joined by “and” are separate entries in the source; they are usually repeats but may differ in a detail not shown here. Equal entries are not always repeated.
Tested on: Fibroblast
Experiment: Multiplex assay against human fibroblast
Format: toxicity, cell-based
Outline: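 Imaging took place on a CQ1 microscope at 37°C and 5% CO2 once compound had been added to live cells stained at seeding with Hoechst33342, BioTracker Green Microtubule Cytoskeleton Dye, MitoTracker Red and Annexin V Alexa Fluor 680. CellPathfinder machine-learning gating classed cells as Hoechst high-intensity objects or normal cells, classed normal cells as having healthy, pyknosed or fragmented nuclei, and classed pyknosed cells as mitotic or apoptotic. Tubulin, mitochondrial-mass and membrane-permeability phenotypes are per cents of the healthy-nucleus cells.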

[1] = 12 h, 1 µM, compound concentration 1 uM
[2] = 12 h, 10 µM, compound concentration 10 uM
[3] = 24 h, 1 µM, compound concentration 1 uM
[4] = 24 h, 10 µM, compound concentration 10 uM
[5] = 48 h, 1 µM, compound concentration 1 uM
[6] = 48 h, 10 µM, compound concentration 10 uM

In the case of `O=C(Nc1ccccc1Br)N[C@@H]1CCN(c2ccc(C(F)(F)F)cn2)C1` [SB-705498], the “Population Apoptotic (%)” value [1] is reported as 20% and 15.79%, the “Population Healthy Nuclei (%)” value [1] is reported as 43.71% and 74.07% and the “Population Hoechst High Intensity Objects (%)” value [1] is reported as 0%. For the same compound, the “Population Membrane Permeable-Phenotype (%)” value [1] was 3.03% and 0%, the “Population Mitochondria Different-Phenotype (%)” value [1] was 12.12% and 8.57% and the “Population Mitotic Cells (%)” value [1] was 80% and 84.21%. The “Population Normal (%)” value [1] was 100%, the “Population Pyknosed Nuclei (%)” value [1] was 29.8% and 20.11% and the “Population Tubulin-Different-Phenotype (%)” value [1] was 33.33% and 14.29%. For the same compound, the “Total Cell Count” value [1] was 151 and 189, the “Population Apoptotic (%)” value [2] was 10.94% and 22.22% and the “Population Fragmented Nuclei (%)” value [2] was 10.95% and 8.47%. The “Population Healthy Nuclei (%)” value [2] was 57.21% and 76.27%, the “Population Hoechst High Intensity Objects (%)” value [2] was 0% and the “Population Membrane Permeable-Phenotype (%)” value [2] was 3.48% and 7.41%. The “Population Mitochondria Different-Phenotype (%)” value [2] was 15.65% and 15.56%, the “Population Mitotic Cells (%)” value [2] was 89.06% and 77.78% and the “Population Normal (%)” value [2] was 100%. The “Population Pyknosed Nuclei (%)” value [2] was 31.84% and 15.25%, the “Population Tubulin-Different-Phenotype (%)” value [2] was 15.65% and 42.22% and the “Total Cell Count” value [2] was 201 and 177. For the same compound, the “Population Apoptotic (%)” value [3] was 15.62% and 20%, the “Population Healthy Nuclei (%)” value [3] was 57.14% and 83% and the “Population Hoechst High Intensity Objects (%)” value [3] was 0%. The “Population Membrane Permeable-Phenotype (%)” value [3] was 3.12% and 1.81%, the “Population Mitochondria Different-Phenotype (%)” value [3] was 11.46% and 8.43% and the “Population Mitotic Cells (%)” value [3] was 84.38% and 80%. For the same compound, the “Population Normal (%)” value [3] was 100%, the “Population Pyknosed Nuclei (%)” value [3] was 19.05% and 12.5% and the “Population Tubulin-Different-Phenotype (%)” value [3] was 30.21% and 13.86%. The “Total Cell Count” value [3] was 168 and 200, the “Population Apoptotic (%)” value [4] was 18.03% and 12% and the “Population Fragmented Nuclei (%)” value [4] was 9.01% and 6.59%. The “Population Healthy Nuclei (%)” value [4] was 64.81% and 78.44%, the “Population Hoechst High Intensity Objects (%)” value [4] was 0% and the “Population Membrane Permeable-Phenotype (%)” value [4] was 5.3% and 5.34%. The “Population Mitochondria Different-Phenotype (%)” value [4] was 9.93% and 20.61%, the “Population Mitotic Cells (%)” value [4] was 81.97% and 88% and the “Population Normal (%)” value [4] was 100%. The “Population Pyknosed Nuclei (%)” value [4] was 26.18% and 14.97%, the “Population Tubulin-Different-Phenotype (%)” value [4] was 29.8% and 41.98% and the “Total Cell Count” value [4] was 233 and 167. For the same compound, the “Population Apoptotic (%)” value [5] was 25% and 18.18%, the “Population Fragmented Nuclei (%)” value [5] was 16.97% and 7.55% and the “Population Healthy Nuclei (%)” value [5] was 73.33% and 87.26%. For the same compound, the “Population Hoechst High Intensity Objects (%)” value [5] was 0%, the “Population Membrane Permeable-Phenotype (%)” value [5] was 3.31% and 0.54% and the “Population Mitochondria Different-Phenotype (%)” value [5] was 12.4% and 3.24%. The “Population Mitotic Cells (%)” value [5] was 75% and 81.82%, the “Population Normal (%)” value [5] was 100% and the “Population Pyknosed Nuclei (%)” value [5] was 9.7% and 5.19%. The “Population Tubulin-Different-Phenotype (%)” value [5] was 12.4% and 13.51%, the “Total Cell Count” value [5] was 165 and 212 and the “Population Apoptotic (%)” value [6] was 31.25% and 21.43%. For the same compound, the “Population Fragmented Nuclei (%)” value [6] was 9.02% and 8.28%, the “Population Healthy Nuclei (%)” value [6] was 84.43% and 83.43% and the “Population Hoechst High Intensity Objects (%)” value [6] was 0%. The “Population Membrane Permeable-Phenotype (%)” value [6] was 1.46% and 9.93%, the “Population Mitochondria Different-Phenotype (%)” value [6] was 12.62% and 5.67% and the “Population Mitotic Cells (%)” value [6] was 68.75% and 78.57%. The “Population Normal (%)” value [6] was 100%, the “Population Pyknosed Nuclei (%)” value [6] was 6.56% and 8.28% and the “Population Tubulin-Different-Phenotype (%)” value [6] was 17.48% and 42.55%. The “Total Cell Count” value [6] was 244 and 169.

— ChEMBL document CHEMBL5724801, “EUbOPEN Chemogenomics Library - Multiplex” (2024)
